Data set [1] deals with T1, Mitogen-activated protein kinase kinase kinase 12 (Homo sapiens) (UniProt Q12852).
T1 sequence (whole entry): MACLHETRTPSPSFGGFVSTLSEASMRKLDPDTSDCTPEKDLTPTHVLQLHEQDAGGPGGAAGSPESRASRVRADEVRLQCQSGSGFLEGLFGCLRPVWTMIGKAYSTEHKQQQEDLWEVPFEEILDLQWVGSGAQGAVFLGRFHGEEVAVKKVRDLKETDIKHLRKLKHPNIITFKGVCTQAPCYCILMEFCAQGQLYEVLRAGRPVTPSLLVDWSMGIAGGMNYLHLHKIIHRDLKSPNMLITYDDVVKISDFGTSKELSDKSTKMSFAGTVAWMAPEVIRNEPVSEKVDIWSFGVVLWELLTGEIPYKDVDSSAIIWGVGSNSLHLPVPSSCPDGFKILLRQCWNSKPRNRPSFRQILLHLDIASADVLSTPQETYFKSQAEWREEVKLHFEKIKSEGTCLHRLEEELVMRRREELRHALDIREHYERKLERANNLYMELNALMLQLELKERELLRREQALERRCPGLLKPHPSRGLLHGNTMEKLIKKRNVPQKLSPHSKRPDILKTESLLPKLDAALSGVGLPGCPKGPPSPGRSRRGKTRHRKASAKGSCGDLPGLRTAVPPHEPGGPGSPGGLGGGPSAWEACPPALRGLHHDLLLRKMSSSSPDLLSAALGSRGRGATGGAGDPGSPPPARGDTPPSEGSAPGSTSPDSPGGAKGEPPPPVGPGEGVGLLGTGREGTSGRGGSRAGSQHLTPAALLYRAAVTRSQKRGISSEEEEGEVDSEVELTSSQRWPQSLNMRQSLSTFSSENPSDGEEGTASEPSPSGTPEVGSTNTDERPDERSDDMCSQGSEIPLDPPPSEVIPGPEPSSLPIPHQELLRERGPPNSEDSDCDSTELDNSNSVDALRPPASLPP
The data set can be described thus: Inhibition of Flag DLK (unknown origin) transfected in HEK293 cells assessed as reduction of phosphorylation of MKK4 at 0.1 to 10 uM incubated for 5 hrs measured by Western blot analysis. Type of data set: cell-based. In a few lines: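 HEK293 cells were transfected with Flag-tagged DLK, with kinase-dead DLK K152A as comparator, 24 h before compound addition. Cells were then exposed to compound for 5 h. Phospho-MKK4, phospho-MKK7, phospho-JNK and phospho-c-Jun were probed.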

The target of data set [2] is Receptor-type tyrosine-protein kinase FLT3 (Homo sapiens, UniProt P36888). In words: Inhibition of Flt3 (unknown origin) by FRET method.
The target of data set [3] is Mitogen-activated protein kinase kinase kinase kinase 4 (Homo sapiens) (UniProt O95819). The data set can be described thus: Inhibition of MAP4K4 (unknown origin) at 1 uM by FRET method. An outline of the steps: (§1)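 SelectScreen panel of 58 kinases, each tested at a single 1 µM compound concentration. Read-out was Z′-LYTE FRET of labeled peptide phosphorylation, run by the vendor's protocols, reported as percent inhibition.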
Chain of Mitogen-activated protein kinase kinase kinase kinase 4 (Homo sapiens) (O95819 2-1239 limits assumed): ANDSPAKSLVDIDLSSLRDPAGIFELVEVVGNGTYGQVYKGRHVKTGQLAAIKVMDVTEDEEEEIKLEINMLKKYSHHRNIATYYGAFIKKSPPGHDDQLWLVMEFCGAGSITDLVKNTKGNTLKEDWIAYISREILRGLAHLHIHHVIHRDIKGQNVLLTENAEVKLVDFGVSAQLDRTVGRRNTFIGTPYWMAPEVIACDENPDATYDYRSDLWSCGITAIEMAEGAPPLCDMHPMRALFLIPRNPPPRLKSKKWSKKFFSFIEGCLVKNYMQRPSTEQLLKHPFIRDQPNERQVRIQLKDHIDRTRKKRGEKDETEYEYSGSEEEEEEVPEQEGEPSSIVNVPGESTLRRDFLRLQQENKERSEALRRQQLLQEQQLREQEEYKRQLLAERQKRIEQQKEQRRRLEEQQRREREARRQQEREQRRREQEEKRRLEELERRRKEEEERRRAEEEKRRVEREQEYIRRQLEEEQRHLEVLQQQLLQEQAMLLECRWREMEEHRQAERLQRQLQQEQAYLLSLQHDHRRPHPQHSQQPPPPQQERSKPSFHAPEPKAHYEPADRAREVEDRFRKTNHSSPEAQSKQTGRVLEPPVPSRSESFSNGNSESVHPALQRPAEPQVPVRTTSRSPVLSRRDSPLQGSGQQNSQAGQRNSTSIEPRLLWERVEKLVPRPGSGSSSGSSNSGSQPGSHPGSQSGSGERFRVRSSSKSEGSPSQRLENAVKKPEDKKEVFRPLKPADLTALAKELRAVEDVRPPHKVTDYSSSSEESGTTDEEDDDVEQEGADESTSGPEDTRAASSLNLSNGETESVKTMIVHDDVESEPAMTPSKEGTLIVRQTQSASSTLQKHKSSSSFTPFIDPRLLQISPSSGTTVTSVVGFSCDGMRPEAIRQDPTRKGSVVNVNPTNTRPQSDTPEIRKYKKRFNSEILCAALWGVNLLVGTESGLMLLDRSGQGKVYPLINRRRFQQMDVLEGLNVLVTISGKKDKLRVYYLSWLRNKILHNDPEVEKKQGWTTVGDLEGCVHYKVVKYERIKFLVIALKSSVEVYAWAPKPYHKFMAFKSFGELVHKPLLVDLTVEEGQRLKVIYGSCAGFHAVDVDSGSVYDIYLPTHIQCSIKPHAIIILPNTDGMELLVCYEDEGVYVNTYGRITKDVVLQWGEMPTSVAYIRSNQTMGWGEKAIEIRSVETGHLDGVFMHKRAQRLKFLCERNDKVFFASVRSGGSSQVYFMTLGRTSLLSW

In data set [4] the target is RAC-alpha serine/threonine-protein kinase (Homo sapiens) (UniProt P31749). In words: Inhibition of AKT1 (unknown origin) at 1 uM by FRET method. An outline of the steps: as §1
Data set [5] has as its target Myotonin-protein kinase (Homo sapiens) (UniProt Q09013). The data set can be described thus: Inhibition of DMPK (unknown origin) at 1 uM by FRET method. In a few lines:
as §1

A further data set relates to Mus musculus. The data set can be described thus: Unbound fraction in brain in mouse at 50 mg/kg, po at 6 hr. In kind it is ADME, organism-based. To be noted: in vivo.
Data set [6] concerns the target Serine/threonine-protein kinase Nek1 (Homo sapiens) (UniProt Q96PY6). In words: Inhibition of NEK1 (unknown origin) at 1 uM by FRET method. In a few lines:
(§2)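 Single-point screen at 1 uM against a panel of 58 representative kinases. Readout was labeled-peptide phosphorylation by FRET (Z′-LYTE), using the vendor's protocols.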

Data set [7] addresses T2, Mitogen-activated protein kinase kinase kinase 12 (Homo sapiens, UniProt Q12852).
T2 sequence (Q12852 whole entry): T1 sequence (whole entry)
In words: Inhibition of N-terminally GST- tagged human DLK catalytic domain (1 to 520 amino acids) using N-terminally HIS-tagged MKK4 K131M as substrate incubated for 60 mins by TR-FRET assay. A general note: TR-FRET usually uses a lanthanide donor and a delayed reading to cut background.

Data set [8] has as its target Fibroblast growth factor receptor 1 (Homo sapiens) (UniProt P11362). The data set can be described thus: Inhibition of FGFR1 (unknown origin) at 1 uM by FRET method. An outline of the steps:
as §1

Data set [9] deals with Inhibitor of nuclear factor kappa-B kinase subunit beta (Homo sapiens) (UniProt O14920). In words: Inhibition of IKKbeta (unknown origin) at 1 uM by FRET method. In a few lines:
as §1

Another data set concerns human MDR1. In words: Efflux ratio of permeability across basolateral to apical over apical to basolateral side in MDCK cells transfected with human MDR1 at 5 uM by LC-MS/MS analysis. The settings on record: dog.
The next data set addresses TAK1/TAB1 (Homo sapiens) (UniProt Q15750+O43318). The data set can be described thus: Inhibition of TAK1-TAB1 (unknown origin) at 1 uM by FRET method. In kind it is protein-complex assay. In a few lines:
as §2

Data set [10] in a line: AUC (0 to 6 h) in mouse at 50 mg/kg, po. Details: dose 50 mg/kg, time < 6 hr, route oral. To be noted: in vivo. In kind it is ADME, organism-based. An outline of the steps: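 C57/Bl6 mice were given a single 50 mg/kg oral dose as an MCT suspension. Plasma was sampled over 0–6 h for Cmax, Tmax and AUC0–6h.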
The target in data set [11] is Casein kinase I isoform gamma-2 (Homo sapiens) (UniProt P78368). The data set can be described thus: Inhibition of CK1gamma2 (unknown origin) at 1 uM by FRET method. An outline of the steps:
as §1

Another data set deals with Rattus norvegicus. The data set can be described thus: Free clearance in […] rat at 0.4 or 1 mg/kg, iv and 1 or 5 mg/kg, po. Type of data set: ADME, organism-based. The settings on record: in vivo. In a few lines:
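Rat PK used iv dosing at 0.4 or 1 mg/kg in 60% PEG solution and po dosing at 1 or 5 mg/kg as an aqueous 1% methylcellulose suspension. Free clearance is CL/fu, where fu is the fraction unbound in plasma.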

Data set [12] has as its target Mitogen-activated protein kinase 10 (Homo sapiens, UniProt P53779). In words: Inhibition of JNK3 (unknown origin) by FRET method. An outline of the steps:
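JNK1, JNK2 and JNK3 IC50 values came from a 10-point dose–response enzymatic assay.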

Data set [13] addresses Dual specificity mitogen-activated protein kinase kinase 7 (Homo sapiens, UniProt O14733). The data set can be described thus: Inhibition of MKK7 (unknown origin) using KFMMpTPYVVTR substrate incubated for 1 hr measured by MpTPpYV probe-based fluorescence polarization assay. On the technique in general: In fluorescence polarisation assays a small probe gives low polarisation when free and higher when bound to something large.

Data set [14] can be described thus: Ratio of unbound AUC in brain to plasma of […] rat at 0.4 or 1 mg/kg, iv and 1 or 5 mg/kg, po. Type of data set: ADME, organism-based. In a few lines:
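Rat PK: iv dosing at 0.4 or 1 mg/kg as a 60% PEG solution and oral dosing at 1 or 5 mg/kg as an aqueous suspension in 1% methylcellulose. The ratio is unbound brain AUC over unbound plasma AUC. Unbound clearance was taken as CL/fu, where fu is the fraction unbound in plasma.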

Data set [15] concerns the target Tyrosine-protein kinase JAK3 (Homo sapiens) (UniProt P52333). In words: Inhibition of JAK3 (unknown origin) at 1 uM by FRET method. An outline of the steps:
as §1

Active and inactive are the calls of the source. The calls are words filed in the database; no cut-off is given here.

Chain of Inhibitor of nuclear factor kappa-B kinase subunit beta (Homo sapiens) (O14920 whole entry): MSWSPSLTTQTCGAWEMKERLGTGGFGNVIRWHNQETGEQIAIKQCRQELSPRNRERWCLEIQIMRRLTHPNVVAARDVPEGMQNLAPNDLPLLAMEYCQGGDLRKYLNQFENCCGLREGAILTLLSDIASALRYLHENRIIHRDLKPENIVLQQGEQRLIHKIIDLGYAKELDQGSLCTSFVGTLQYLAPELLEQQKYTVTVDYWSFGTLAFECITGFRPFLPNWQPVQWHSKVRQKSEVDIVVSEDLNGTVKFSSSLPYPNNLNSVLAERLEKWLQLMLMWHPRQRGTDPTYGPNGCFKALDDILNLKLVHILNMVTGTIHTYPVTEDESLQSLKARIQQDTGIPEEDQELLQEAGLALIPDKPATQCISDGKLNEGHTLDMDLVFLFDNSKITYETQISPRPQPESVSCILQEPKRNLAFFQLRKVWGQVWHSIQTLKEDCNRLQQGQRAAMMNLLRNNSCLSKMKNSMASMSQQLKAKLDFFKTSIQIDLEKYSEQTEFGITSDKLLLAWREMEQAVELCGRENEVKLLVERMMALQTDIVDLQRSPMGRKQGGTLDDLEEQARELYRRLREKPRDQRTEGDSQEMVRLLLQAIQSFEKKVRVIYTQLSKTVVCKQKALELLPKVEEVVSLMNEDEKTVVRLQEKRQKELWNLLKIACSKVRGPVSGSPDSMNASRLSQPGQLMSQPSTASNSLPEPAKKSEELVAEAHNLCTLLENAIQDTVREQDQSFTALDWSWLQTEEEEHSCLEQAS
Chain of Dual specificity mitogen-activated protein kinase kinase 7 (O14733 whole entry): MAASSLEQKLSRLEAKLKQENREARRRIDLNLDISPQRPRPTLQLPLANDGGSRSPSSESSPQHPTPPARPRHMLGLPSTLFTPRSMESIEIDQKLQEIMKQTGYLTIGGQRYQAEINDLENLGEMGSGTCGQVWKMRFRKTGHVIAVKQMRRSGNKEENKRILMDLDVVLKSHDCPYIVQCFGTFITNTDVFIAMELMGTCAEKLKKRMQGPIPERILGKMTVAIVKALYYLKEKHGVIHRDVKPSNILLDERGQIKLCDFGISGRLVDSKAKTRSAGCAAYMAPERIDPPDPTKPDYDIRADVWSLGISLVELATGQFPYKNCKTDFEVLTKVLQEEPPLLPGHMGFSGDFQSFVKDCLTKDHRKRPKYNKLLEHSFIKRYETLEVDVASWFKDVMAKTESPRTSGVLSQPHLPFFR
Chain of Myotonin-protein kinase (Homo sapiens) (Q09013 whole entry): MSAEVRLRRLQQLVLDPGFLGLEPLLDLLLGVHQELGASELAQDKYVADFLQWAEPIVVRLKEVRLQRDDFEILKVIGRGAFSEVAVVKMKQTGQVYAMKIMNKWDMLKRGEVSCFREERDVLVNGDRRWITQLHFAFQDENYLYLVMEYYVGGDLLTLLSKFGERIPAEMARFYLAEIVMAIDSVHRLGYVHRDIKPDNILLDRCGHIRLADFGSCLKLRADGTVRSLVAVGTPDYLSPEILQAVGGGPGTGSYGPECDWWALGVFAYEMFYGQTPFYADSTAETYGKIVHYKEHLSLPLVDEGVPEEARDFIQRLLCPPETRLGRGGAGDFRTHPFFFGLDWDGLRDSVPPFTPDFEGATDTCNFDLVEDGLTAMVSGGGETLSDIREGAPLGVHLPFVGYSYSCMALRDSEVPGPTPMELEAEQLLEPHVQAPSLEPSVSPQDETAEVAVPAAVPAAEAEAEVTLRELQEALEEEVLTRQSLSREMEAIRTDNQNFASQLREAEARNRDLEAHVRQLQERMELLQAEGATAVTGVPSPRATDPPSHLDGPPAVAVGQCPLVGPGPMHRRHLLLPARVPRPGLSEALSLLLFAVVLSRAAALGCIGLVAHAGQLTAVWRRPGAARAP
Chain of Casein kinase I isoform gamma-2 (Homo sapiens) (P78368 whole entry, looked up, canonical isoform): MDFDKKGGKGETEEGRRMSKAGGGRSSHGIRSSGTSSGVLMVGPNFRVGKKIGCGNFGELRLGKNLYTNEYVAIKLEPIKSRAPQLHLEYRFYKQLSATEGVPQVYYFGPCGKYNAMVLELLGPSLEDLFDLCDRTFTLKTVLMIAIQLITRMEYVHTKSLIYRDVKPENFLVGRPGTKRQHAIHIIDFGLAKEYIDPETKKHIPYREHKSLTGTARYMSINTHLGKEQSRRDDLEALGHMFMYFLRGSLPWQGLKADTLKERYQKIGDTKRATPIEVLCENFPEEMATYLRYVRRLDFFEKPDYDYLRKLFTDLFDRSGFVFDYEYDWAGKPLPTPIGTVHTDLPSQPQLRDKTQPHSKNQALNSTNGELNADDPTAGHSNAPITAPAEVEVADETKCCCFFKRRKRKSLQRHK
Chain of Fibroblast growth factor receptor 1 (Homo sapiens) (P11362 22-822 limits assumed): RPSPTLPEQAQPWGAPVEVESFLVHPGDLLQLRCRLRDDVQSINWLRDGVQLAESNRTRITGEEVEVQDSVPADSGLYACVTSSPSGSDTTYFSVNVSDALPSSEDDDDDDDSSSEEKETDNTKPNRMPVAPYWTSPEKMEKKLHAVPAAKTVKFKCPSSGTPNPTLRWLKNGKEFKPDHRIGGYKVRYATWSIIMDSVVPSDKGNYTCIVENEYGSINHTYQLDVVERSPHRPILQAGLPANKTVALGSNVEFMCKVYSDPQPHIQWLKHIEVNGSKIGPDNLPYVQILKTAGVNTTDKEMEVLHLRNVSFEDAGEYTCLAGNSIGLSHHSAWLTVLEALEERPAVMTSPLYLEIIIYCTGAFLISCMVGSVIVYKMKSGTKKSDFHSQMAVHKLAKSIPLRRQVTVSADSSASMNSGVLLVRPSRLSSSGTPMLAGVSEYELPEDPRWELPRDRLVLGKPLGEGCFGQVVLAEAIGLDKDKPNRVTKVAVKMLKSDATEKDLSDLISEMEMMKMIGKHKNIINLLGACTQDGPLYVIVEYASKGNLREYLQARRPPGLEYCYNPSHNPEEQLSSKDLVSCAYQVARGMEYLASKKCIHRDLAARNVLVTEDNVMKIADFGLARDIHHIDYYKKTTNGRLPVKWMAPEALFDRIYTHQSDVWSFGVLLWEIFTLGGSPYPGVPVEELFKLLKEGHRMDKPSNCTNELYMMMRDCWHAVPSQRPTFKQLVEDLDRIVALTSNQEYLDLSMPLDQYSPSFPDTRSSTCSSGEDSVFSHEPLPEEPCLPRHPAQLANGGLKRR
Chain of Mitogen-activated protein kinase 10 (P53779 whole entry): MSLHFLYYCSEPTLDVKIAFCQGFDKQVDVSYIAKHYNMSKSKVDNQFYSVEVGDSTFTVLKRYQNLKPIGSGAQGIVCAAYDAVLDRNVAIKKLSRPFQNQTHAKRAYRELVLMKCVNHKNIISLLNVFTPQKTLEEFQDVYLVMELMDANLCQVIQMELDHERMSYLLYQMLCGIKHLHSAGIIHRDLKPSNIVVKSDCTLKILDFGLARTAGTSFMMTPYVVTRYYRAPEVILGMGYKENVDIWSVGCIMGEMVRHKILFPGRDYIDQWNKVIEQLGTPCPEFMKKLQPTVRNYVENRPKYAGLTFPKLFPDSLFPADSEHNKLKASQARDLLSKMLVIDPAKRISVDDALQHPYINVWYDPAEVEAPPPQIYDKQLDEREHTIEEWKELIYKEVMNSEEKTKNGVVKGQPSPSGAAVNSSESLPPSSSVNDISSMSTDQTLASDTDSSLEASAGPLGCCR

Consider `N#Cc1ccnc(Nc2cc(C3CCN(C4COC4)CC3)n(C3CCCC3)n2)c1`, for which, in [1], the inhibition (commonly the relative decrease from the control value, in per cent) is “Active”. Further, the IC50 (commonly the midpoint of a concentration-inhibition curve) in data set [2] was 322 nM; in [12], 2100 nM; in [13], above 5000 nM. Moreover, the inhibition was 12.1% in data set [3]; -3.6% in data set [4]; 12% in data set [5]; 3.1% in data set [6]; 0.3% in [8]; 5.4% in [9]. Moreover, the inhibition turned out to be 13.6% at TAK1/TAB1 (Homo sapiens), 1.8% in [11] and 12.5% in data set [15]. Besides, the “Drug uptake(free)” value with Mus musculus came out at 0.05 µM. For the same molecule, in data set [7], the Ki – broadly, the dissociation constant of the complex between target and ligand, obtained from inhibition or displacement – came to 42 nM. The efflux ratio (in general, the permeability from basolateral to apical divided by that in the opposite direction, in the common usage) at 5 µM in the data set with human MDR1 is 1.4. For the same molecule, the AUC(0-t) (in general, the area under the concentration-time curve up to a stated or last time point) at 6 h in data set [10] was 15.8 µM·h. For the same molecule, the CL free in the data set with Rattus norvegicus was found to be 327 mL/min/kg. Further, the Kp uu in data set [14] was found to be 0.35.

These data come from ChEMBL document CHEMBL3627690, “Scaffold-Hopping and Structure-Based Discovery of Potent, Selective, And Brain Penetrant N-(1H-Pyrazol-3-yl)pyridin-2-amine Inhibitors of Dual Leucine Zipper Kinase (DLK, MAP3K12)” (J Med Chem, 2015).
